Laboratory results from ChEMBL document CHEMBL5131498, “Synthesis and biological evaluation of orally active prodrugs and analogs of para-aminosalicylic acid (PAS)” (Eur J Med Chem, 2022).
≈ marks a conversion by molar mass, not a printed value.

Experiments:
[1] = tested on: Mycobacterium tuberculosis; assay: Antimycobacterial activity against drug susceptible Mycobacterium tuberculosis H37Rv assessed as inhibition of bacterial growth measured after 2 weeks by microbroth dilution method; format: functional; conditions: 336 h
In short: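 Diluted 1000-fold into 96-well plates with 2-fold serial compound dilutions and incubated at 37 °C for 2 weeks. Growth scored by mirror at 1 and 2 weeks. MIC is the lowest concentration completely inhibiting growth; tested in duplicate. DMSO, isoniazid and linezolid served as controls.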

[2] = Ratio of compound AUC to para-aminosalicylic acid AUC in CD-1 mouse; format: ADME; conditions: in vivo
[3] = tested on: Mycobacterium tuberculosis; assay: Antimycobacterial activity against Mycobacterium tuberculosis H37Rv assessed as inhibition of bacterial growth measured after 10 days by microbroth dilution method; format: functional; conditions: 240 h, time 10 day
[4] = AUC in CD-1 mouse plasma assessed as para-aminosalicylic acid AUC at 10 mg/kg, po administered as single dose and measured up to 5 hrs by HPLC-MS/MS analysis; format: ADME, organism-based; parameters: time < 5 hrs, dose 10 mg/kg, route po; conditions: in vivo
In short: (§1)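 Snapshot PK: single oral gavage at 10 mg/kg in 5% dimethylacetamide:60% PEG 300:35% (5% dextrose in water) solution to female CD-1 mice (n = 2). Tail-vein blood (K2EDTA) at 0.5, 1, 3, 5 h; plasma protein-precipitated in MeCN with internal standard, prodrug and released PAS quantified by LC-MS/MS; AUC by non-compartmental analysis.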

[5] = AUC in CD-1 mouse at 10 mg/kg, po administered as single dose and measured up to 5 hrs by LC-MS/MS analysis; format: ADME, organism-based; parameters: dose 10 mg/kg, time < 5 hrs, route po; conditions: in vivo; in short: as §1
[6] = Metabolic stability in human plasma assessed as parent compound remaining at 1 ug/ml measured after 2 hrs by LC-MS/MS analysis; format: ADME, cell-free; conditions: at 1 µg/mL, read-out: Stability
In short: (§2)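 Compound at 1 μg/mL final (from 20 μg/mL DMSO stock; 5% DMSO) incubated in K2EDTA plasma (female CD-1 mouse or human) at 37 °C with shaking. Aliquots quenched in 1:1 MeCN/MeOH with verapamil; parent and released PAS measured by high-resolution LC-MS/MS; percent parent remaining versus initial concentration at 120 min.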

[7] = Metabolic stability in CD-1 mouse plasma assessed as parent compound remaining at 1 ug/ml measured after 2 hrs by LC-MS/MS analysis; format: ADME, cell-free; conditions: at 1 µg/mL, read-out: Stability; in short: as §2
[8] = AUC in CD-1 mouse at 25 mg/kg, po administered as single dose and measured up to 24 hrs by LC-MS/MS analysis; format: ADME, organism-based; parameters: dose 25 mg/kg, time < 24 hrs, route po; conditions: in vivo
In short: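 Female CD-1 mice (n = 3) given a single oral gavage dose of 25 mg/kg as a 0.5% CMC/0.5% Tween 80 suspension. Tail-vein blood was drawn at 0.5, 1, 3, 5, 7 and 24 h into K2EDTA and plasma stored at −80 °C. Only PAS was quantified, by LC-MS/MS after MeCN precipitation.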

[9] = AUC in CD-1 mouse plasma assessed as para-aminosalicylic acid AUC at 25 mg/kg, po administered as single dose and measured up to 5 hrs by LC-MS/MS analysis; format: ADME, organism-based; parameters: dose 25 mg/kg, time < 5 hrs, route po; conditions: in vivo
In short: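 Female CD-1 mice (n = 2) dosed once by oral gavage at 25 mg/kg in 5% dimethylacetamide:60% PEG 300:35% (5% dextrose in water). Lateral tail-vein blood into K2EDTA at 0.5, 1, 3, 5 h; plasma analysed by LC-MS/MS after MeCN precipitation with internal standard; AUC over 5 h by non-compartmental fit.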

[10] = AUC in CD-1 mouse plasma assessed as para-aminosalicylic acid AUC at 25 mg/kg, po administered as single dose and measured up to 24 hrs by LC-MS/MS analysis; format: ADME, organism-based; parameters: dose 25 mg/kg, time < 24 hrs, route po; conditions: in vivo

| Compound | Ratio AUC [2] | MIC90 [3] [µM] | remaining at 2 h, 1 ug/ml [6] [%] | remaining at 2 h, 1 ug/ml [7] [%] | other results |
| --- | --- | --- | --- | --- | --- |
| CC(=O)NC[C@H]1CN(c2ccc(N3CCOCC3)c(F)c2)C(=O)O1 [LINEZOLID] | – | – | – | – | MIC90 [1]: 0.7 µM (≈ 0.236 µg/mL) |
| CCOC(=O)c1cc(F)c(N)cc1O | 0.02 | > 128 | – | – | – |
| COC(=O)c1ccc(N)cc1O | 0.2 | 64 (≈ 10.7 µg/mL) | 94 | 84 | AUC [4]: 53 ng·h/mL; AUC at 5 h [5]: 1700 ng·h/mL |
| CNc1ccc(C(=O)OC)c(O)c1 | – | – | 96 | 90 | AUC at 5 h [5]: 78 ng·h/mL |
| [N-]=[N+]=Nc1ccc(C(=O)O)c(O)c1 | 430 | 128 (≈ 22.9 µg/mL) | – | – | AUC [8]: 900000 ng·h/mL |
| Cl.Nc1cc(O)c(C(=O)O)c(F)c1 | 1.2 | 64 | – | – | AUC [8]: 2400 ng·h/mL |
| CCOC(=O)c1ccc(N)cc1O | 0.1 | 2 (≈ 0.362 µg/mL) | 94 | 92 | AUC at 5 h [5]: 44 ng·h/mL |
| CC(OC(=O)c1ccc(N)cc1O)OC(=O)C(C)(C)C (centres undefined) | – | – | 0 | 0 | AUC [9]: 190 ng·h/mL |
| Nc1cc(O)c(C(=O)O)cc1F | 4.9 | 8 (≈ 1.37 µg/mL) | – | – | AUC [8]: 10000 ng·h/mL; MIC90 [1]: 6.3 µM (≈ 1.08 µg/mL) |
| CNc1ccc(C(=O)O)c(O)c1 | 59 | > 128 | – | – | AUC [8]: 130000 ng·h/mL |
| Cl.Nc1ccc(C(=O)O)c(O)c1F | 1.9 | 32 | – | – | AUC [8]: 4000 ng·h/mL |
| Cc1oc(=O)oc1COC(=O)c1ccc(N)cc1O | – | – | 0 | 0 | AUC [9]: 250 ng·h/mL |
| CC(C)OC(=O)c1ccc(N)cc1O | 0.6 | > 128 | 93 | 94 | AUC at 5 h [5]: 230 ng·h/mL |
| Nc1ccc(C(=O)O)c(O)c1 [AMINOSALICYLIC ACID] | 1 | 0.5 (≈ 0.0766 µg/mL) | – | – | AUC [4]: 380 ng·h/mL; AUC [10]: 3400 ng·h/mL; MIC90 [1]: 0.2 µM (≈ 0.0306 µg/mL) |
| CC(C)(C)C(=O)OCOC(=O)c1ccc(N)cc1O | – | – | 15 | 0 | AUC [4]: 460 ng·h/mL; AUC [10]: 300 ng·h/mL |
| CC(C)OC(=O)OCOC(=O)c1ccc(N)cc1O | – | – | 0 | 0 | AUC [4]: 19 ng·h/mL |
| CC(C)OC(=O)OC(C)OC(=O)c1ccc(N)cc1O (centres undefined) | – | – | 24 | 0 | AUC [4]: 190 ng·h/mL |
